The values that follow come from ChEMBL document CHEMBL1143665, “Novel acyclic enediynes inhibit Cyclin A and Cdc25C expression and induce apoptosis phenomenon to show potent antitumor proliferation” (2007).

The subject of one experiment is SF-295. Nature of the experiment: Cytotoxicity against human SF295 cells. It counts as functional.
Experiment [1] concerns K562. Nature of the experiment: Cytotoxicity against human K562 cells. It counts as functional.
The next experiment relates to DU-145. Nature of the experiment: Cytotoxicity against human DU145 cells. Format: functional.
A further experiment has as its system SR. Nature of the experiment: Cytotoxicity against human SR cells. It counts as functional.
For a further experiment, the system named is HCT-15. Nature of the experiment: Cytotoxicity against human HCT15 cells. It counts as functional.
The next experiment deals with LOX IMVI. Nature of the experiment: Cytotoxicity against human LOX IMVI cells. It counts as functional.
In a further experiment the test system is OVCAR-3. Nature of the experiment: Cytotoxicity against human OVCAR-3 cells. Format: functional.
Another experiment relates to MDA-MB-435. Nature of the experiment: Cytotoxicity against human MDA-MB-435 cells. It counts as functional.
For experiment [2], the system named is K562. Nature of the experiment: Cell cycle arrest in human K562 cells by accumulation at G0/G1 phase cell at 50 uM after 24 hrs relative to control. Format: functional. Summed up:
(§1)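 K-562 cells (RPMI 1640, 10% fetal calf serum, 37 °C, 5% CO2) exposed 24 h, pelleted, fixed in ice-cold 70% ethanol 30 min, RNase A (1 mg/ml) 37 °C 30 min, propidium iodide stain 30 min at room temperature in the dark; DNA content of 10,000 events by flow cytometry; phase and sub-G1 percentages compared with untreated control.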

In experiment [3] the test system is K562. Nature of the experiment: Cell cycle arrest in human K562 cells by accumulation at S phase cell at 50 uM after 24 hrs relative to control. Format: functional. Put shortly:
as §1

Experiment [4] has as its system K562. Nature of the experiment: Cell cycle arrest in human K562 cells by accumulation at G2/M phase cell at 50 uM after 24 hrs relative to control. Format: functional. Put shortly:
as §1

Experiment [5] deals with K562. Nature of the experiment: Induction of apoptosis in human K562 cells assessed as accumulation at subG1 phase at 50 uM after 24 hrs relative to control. It counts as functional. Put shortly: as §1
For another experiment, the system named is M14. Nature of the experiment: Cytotoxicity against human M14 cells. Format: functional.
Another experiment deals with SK-OV-3. Nature of the experiment: Cytotoxicity against human SKOV3 cells. It counts as functional.
For a further experiment, the system named is MDA-MB-231. Nature of the experiment: Cytotoxicity against human MDA-MB-231 cells. It counts as functional.
In experiment [6] the test system is K562. Nature of the experiment: Decrease in Cyclin A protein levels in human K562 cells at 25 uM. It counts as functional, cell-based. Put shortly: (§2)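 Western blot of treated K-562 cells: lysis in Tris pH 7.5/1% NP-40/EDTA/NaCl with protease inhibitors on ice 30 min, spun 20,000g 30 min 4 °C; 50 µg lysate on 12% SDS-PAGE, PVDF transfer, probed with anti-Cdk1, -Cdk2, -Cyclin A, -Cyclin B1 or -Cdc25C; enhanced chemiluminescence detection.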

Experiment [7] concerns K562. Nature of the experiment: Decrease in Cyclin A protein levels in human K562 cells at 50 uM. It counts as functional, cell-based. Summed up: as §2
For experiment [8], the system named is K562. Nature of the experiment: Decrease in Cdc25C protein levels in human K562 cells at 25 uM. It counts as functional, cell-based. Summed up: as §2
Experiment [9] relates to K562. Nature of the experiment: Decrease in Cdc25C protein levels in human K562 cells at 50 uM. Format: functional, cell-based. Summed up: as §2
For experiment [10], the system named is K562. Nature of the experiment: Effect on Cyclin B protein levels in human K562 cells at 25 uM. Format: functional, cell-based. Summed up: as §2
Experiment [11] deals with K562. Nature of the experiment: Effect on Cyclin B protein levels in human K562 cells at 50 uM. It counts as functional, cell-based. Put shortly:
as §2

Experiment [12] has as its system K562. Nature of the experiment: Effect on Cdk1 protein levels in human K562 cells at 25 uM. Format: functional, cell-based. Summed up: as §2
Experiment [13] has as its system K562. Nature of the experiment: Effect on Cdk1 protein levels in human K562 cells at 50 uM. It counts as functional, cell-based. Summed up: as §2
The subject of experiment [14] is K562. Nature of the experiment: Effect on Cdk2 protein levels in human K562 cells at 25 uM. Format: functional, cell-based. Summed up:
as §2

Experiment [15] deals with K562. Nature of the experiment: Effect on Cdk2 protein levels in human K562 cells at 50 uM. Format: functional, cell-based. Put shortly: as §2

The structures appear in SMILES notation. Active and inactive are the calls of the source. No cut-off for these calls is given here.

As usually defined, the GI50 is the concentration at which growth is held to half of that of the control. Higher therefore signals less potent growth inhibition.

Turning to `CSc1ccccc1C#Cc1ccccc1C#CCCCCO`, the GI50 amounted to 1.5 µM with SF-295; 6.1 µM with K562 [1]; 4.7 µM in the experiment with DU-145; 3.5 µM with SR; 3.8 µM in the experiment on HCT-15; 5.8 µM in the experiment on LOX IMVI. The GI50 in the experiment with OVCAR-3 is 14.7 µM; in the experiment with MDA-MB-435, 3.9 µM. Also, the Activity in the experiment on K562 [2] is recorded as 19.8%; in the experiment with K562 [3], 24.6%; in the experiment on K562 [4], 55.7%; in the experiment on K562 [5], 9.23%.

As to `OCCCCC#Cc1ccccc1C#Cc1cccc(O)c1`, the GI50 came out at 21 µM in the experiment on SF-295; 19.2 µM in the experiment on K562 [1]; 17.4 µM in the experiment with DU-145; 13.6 µM in the experiment with HCT-15; 16.7 µM in the experiment on LOX IMVI; 20 µM in the experiment on OVCAR-3. For the same compound, in the experiment on MDA-MB-435, halving of growth (GI50) required 16.1 µM. Further, the Activity in the experiment on K562 [2] was found to be 26.7%; in the experiment with K562 [3], 37.1%; in the experiment with K562 [4] it was 36.2%; in the experiment on K562 [5] it was 18.25%.

Turning to `OCCCCC#Cc1ccccc1C#Cc1cccs1`, the GI50 in the experiment with SF-295 was determined as 19 µM; with K562 [1] it was 20.3 µM; in the experiment with DU-145 it was 13 µM; with SR it was 1.8 µM; with HCT-15, 13.1 µM; in the experiment with LOX IMVI, 13.9 µM. The GI50 came to 15 µM in the experiment on OVCAR-3 and 16.6 µM in the experiment with MDA-MB-435. Moreover, the Activity in the experiment on K562 [2] is reported as 22.7%; in the experiment on K562 [3], 47.5%; in the experiment with K562 [4] it was 29.8%; in the experiment on K562 [5] it was 5.23%.

`OCCCCC#Cc1ccccc1C#Cc1ccccn1`: the GI50 in the experiment with SF-295 is 21.8 µM; in the experiment on K562 [1] it was 29 µM; in the experiment on DU-145, 9.8 µM; in the experiment with SR it was 25.5 µM; with HCT-15, 29.8 µM; in the experiment with LOX IMVI, 27.7 µM. Also, the GI50 came to 26.1 µM in the experiment on OVCAR-3 and 25.1 µM in the experiment on MDA-MB-435. Also, the Activity in the experiment with K562 [2] came to 30.4%; in the experiment on K562 [3], 52.6%; in the experiment with K562 [4] it was 17%; with K562 [5] it was 4.4%.

`OCCCCC#Cc1ccccc1C#Cc1ccc(C(F)(F)F)cc1`: the GI50 came out at 19.1 µM in the experiment on SF-295; 18.2 µM in the experiment with K562 [1]; 15.8 µM in the experiment with DU-145; 0.6 µM in the experiment on SR; 12.5 µM in the experiment with HCT-15; 17.1 µM in the experiment with LOX IMVI. For the same compound, the GI50 in the experiment with OVCAR-3 was 17.8 µM; with MDA-MB-435 it was 16.3 µM. For the same compound, the Activity with K562 [2] turned out to be 36.9%; in the experiment with K562 [3], 38.3%; in the experiment on K562 [4], 24.8%; in the experiment with K562 [5] it was 5.36%.

With `COc1ccccc1C#Cc1ccccc1C#CCCCCO`, the GI50 with SF-295 stood at 22.1 µM; with K562 [1] it was 15.5 µM; in the experiment on DU-145, 14.3 µM; in the experiment on SR it was 1 µM; in the experiment on HCT-15, 19.9 µM; in the experiment on LOX IMVI, 17.9 µM. Also, the figures for the GI50 in the experiment on OVCAR-3 and in the experiment on MDA-MB-435 were 19.8 µM and 20.2 µM, respectively. For the same compound, the Activity in the experiment with K562 [2] is on record as 30.9%; in the experiment on K562 [3], 41.5%; with K562 [4], 27.6%; with K562 [5], 8.08%.

Take `OCC#Cc1ccccc1C#Cc1ccccc1`: the GI50 in the experiment with SF-295 was found to be 20.6 µM; with M14 it was 10.6 µM; in the experiment on K562 [1], 26 µM; with SK-OV-3 it was 16.6 µM; in the experiment on DU-145 it was 14.9 µM; in the experiment with MDA-MB-231, 3.26 µM.

Turning to `OCCCCC#Cc1ccccc1C#Cc1ccccc1C(F)(F)F`, the GI50 is 2.3 µM in the experiment with SF-295; 1.1 µM with K562 [1]; 6.1 µM in the experiment with DU-145; 0.4 µM with SR; 3.5 µM in the experiment on HCT-15; 4.9 µM with LOX IMVI. Also, the results for the GI50 with OVCAR-3 and in the experiment with MDA-MB-435 were 2.3 µM and 0.8 µM, respectively. Besides, the Activity came out at 2.7% with K562 [2], 10.8% in the experiment on K562 [3], 86.5% in the experiment with K562 [4] and 10.47% with K562 [5]. In addition, the result in the experiment on K562 [6], in the experiment with K562 [7], in the experiment on K562 [8] and with K562 [9] was Active. In addition, the outcome in the experiment on K562 [10], with K562 [11], in the experiment on K562 [12], with K562 [13], in the experiment on K562 [14] and in the experiment on K562 [15] was inactive.

For the compound `OCCCCC#Cc1ccccc1C#Cc1cccc(C(F)(F)F)c1`, the GI50 with SF-295 was found to be 16.5 µM; with K562 [1], 22.5 µM; in the experiment with DU-145, 15.3 µM; with SR, 18.3 µM; with HCT-15, 16.3 µM; in the experiment on LOX IMVI, 17.5 µM. In addition, the GI50 in the experiment with OVCAR-3 was 16.8 µM; in the experiment with MDA-MB-435, 16.9 µM. Further, the Activity in the experiment on K562 [2] is on record as 30.6%; in the experiment with K562 [3] it was 40%; with K562 [4], 29.4%; with K562 [5] it was 3.84%.

As to `COc1cccc(C#Cc2ccccc2C#CCCCCO)c1`, the GI50 in the experiment on SF-295 is 7.9 µM; in the experiment on K562 [1] it was 1.8 µM; in the experiment with DU-145, 4.1 µM; in the experiment with SR it was 1.9 µM; in the experiment on HCT-15, 3.6 µM; in the experiment on LOX IMVI, 6.3 µM. The GI50 in the experiment with OVCAR-3 is 10.7 µM; with MDA-MB-435 it was 1.9 µM. The Activity with K562 [2] stood at 3.4%; in the experiment with K562 [3] it was 11.9%; in the experiment with K562 [4], 84.6%; in the experiment with K562 [5], 10.81%.

On to `N#Cc1ccc(C#Cc2ccccc2C#CCCCCO)cc1`, for which the GI50 with SF-295 turned out to be 21.5 µM; in the experiment on K562 [1], 21.7 µM; with DU-145, 16 µM; with HCT-15 it was 15.6 µM; with LOX IMVI, 18.3 µM; with OVCAR-3 it was 19.9 µM. This compound also yielded a GI50 in the experiment on MDA-MB-435 of 18.9 µM. Further, the Activity with K562 [2] is 51.2%; with K562 [3] it was 38%; in the experiment with K562 [4], 10.8%; with K562 [5], 5.65%.

For the compound `OCCC#Cc1ccccc1C#Cc1ccccc1`, the GI50 was 28.1 µM in the experiment on SF-295; 16 µM in the experiment on M14; 11 µM in the experiment on K562 [1]; 17.3 µM in the experiment on SK-OV-3; 12.5 µM in the experiment on DU-145; 3.41 µM in the experiment with MDA-MB-231.

Regarding `OCCCCC#Cc1ccccc1C#Cc1ccccc1`, the GI50 in the experiment on SF-295 was 0.15 µM; in the experiment with M14 it was 10 µM; in the experiment with K562 [1], 21.1 µM; with SK-OV-3, 10.7 µM; in the experiment on DU-145 it was 5.22 µM; with MDA-MB-231, 4.29 µM.
